# Assay results gathered from unrelated publications.
# Protocols differ between the studies behind these lines.
# HTR2C: 5-hydroxytryptamine receptor 2C (HTR2C, Homo sapiens, UniProt P28335)
# HTR2B: 5-hydroxytryptamine receptor 2B (HTR2B, Homo sapiens, UniProt P41595)
SMILES,target,test,conditions,endpoint,result
COc1cc(C(F)(F)F)c(OC)cc1C1CCCNC1 (stereo not drawn),HTR2C,"calcium signal, agonist",,Emax,31%
COc1cc2c3c(c1OC)-c1c(cccc1OC)CC3N(C)CC2 (racemic),HTR2C,"ligand displacement, radioligand",10 µM,inhibition,51%
CC(C)CC(=O)OC[C@H]1O[C@@](C#N)(c2ccc3c(N)ncnn23)[C@H](O)[C@@H]1O,HTR2B,cell-free assay,20 µM,inhibition,10%
Nc1ncnc2c1ncn2[C@@H]1O[C@H](C[C@@H](N)CC[C@H](N)C(=O)O)[C@@H](O)[C@H]1O,"mRNA cap guanine-N(7) methyltransferase (RNMT, Homo sapiens, UniProt O43148)","enzyme activity, inhibitor",12.21 nM,inhibition,13.7%
[2H]c1c([2H])c([C@]2([2H])CCCN2C(=O)C(C)(C)Oc2ccc3cn[nH]c3c2)c([2H])c([2H])c1C([2H])([2H])[2H],"Serine/threonine-protein kinase DCLK3 (DCLK3, Homo sapiens, UniProt Q9C098)","binding, competition with immobilised ligand",1 µM,remaining binding,86%
COc1cc2cc3c4c(cc(OC)c(OC)c4c2cc1OC)CCN3C,HTR2C,"ligand displacement, radioligand",10 µM,inhibition,-1%
c1cncc([C@@H]2CCCN2)c1,HTR2B,ligand displacement,50 µM,inhibition,-2.22%
CC[C@H](C)[C@H](NC(=O)[C@H](CO)NC(=O)[C@H](Cc1ccc(O)cc1)NC(=O)[C@H](CC(=O)O)NC(=O)[C@H](CO)NC(=O)[C@@H](NC(=O)[C@H](Cc1ccccc1)NC(=O)[C@@H](NC(=O)CNC(=O)[C@H](CCC(=O)O)NC(=O)CCNC(=O)C1(c2ccc(Cl)cc2)CCOCC1)[C@@H](C)O)[C@@H](C)CC)C(=O)N[C@@H](C)C(=O)N[C@@H](CCSC)C(=O)N[C@@H](CC(=O)O)C(=O)N[C@@H](CCCCN)C(=O)N[C@H](C(=O)N[C@@H](Cc1c[nH]cn1)C(=O)N[C@@H](CCC(N)=O)C(=O)N[C@@H](CCC(N)=O)C(=O)N[C@@H](CC(=O)O)C(=O)N[C@@H](Cc1ccccc1)C(=O)N[C@H](C(=O)N[C@@H](CC(N)=O)C(=O)N[C@@H](Cc1c[nH]c2ccccc12)C(=O)N[C@@H](CC(C)C)C(=O)N[C@@H](CC(C)C)C(=O)N[C@@H](C)C(=O)N[C@@H](CCC(N)=O)C(=O)NCC(=O)N1CCC[C@H]1C(=O)N[C@@H](CO)C(=O)N[C@@H](CO)C(=O)NCC(=O)N[C@@H](C)C(=O)N1CCC[C@H]1C(=O)N1CCC[C@H]1C(=O)N1CCC[C@H]1C(=O)N[C@@H](CO)C(=O)N[C@@H](CCCCN)C(N)=O)C(C)C)[C@@H](C)CC,"Glucagon receptor (Mus musculus, UniProt Q61606)","cAMP, agonist",,Emax,< 20%
COc1cc2c3c(c1OC)-c1c(OC)ccc(Br)c1CC3N(C)CC2 (stereo not drawn),HTR2B,"ligand displacement, radioligand",10 µM,inhibition,88%
CN1CCC[C@H]1c1cccnc1,HTR2C,ligand displacement,50 µM,inhibition,-24.7%
CCCC(NCCc1cc(OC)c(C#N)cc1OC)c1ccccc1O (stereo not drawn),HTR2C,"calcium signal, agonist",,Emax,56%
COc1cc2c3c(c1OC)-c1c(OC)ccc(O)c1CC3N(C)CC2 (stereo not drawn),HTR2C,"ligand displacement, radioligand",10 µM,inhibition,60%
